In ChEMBL document CHEMBL2346543, “Triazolopyridazine LRRK2 kinase inhibitors” (Bioorg Med Chem Lett, 2013):
Values after ≈ are worked out from the molar mass of the structure shown. Values belong to the compound of their own block, whether it stands above or below them.

Experiments:
[1] = Permeability of the compound; format: ADME; conditions: not told; read-out: permeability
[2] = system: P-gp; assay: Efflux ratio in P-gp (unknown origin) mediated drug transport; format: ADME; conditions: human, not told
[3] = Kinetic solubility of the compound in isotonic buffer at pH 7.4; format: physicochemical; conditions: read-out: Kinetic_solubility
[4] = species: Homo sapiens; assay: Selectivity ratio of IC50 for wild type LRRK2 (unknown origin) to IC50 for LRRK2 G2019S mutant (unknown origin)
Summary of the method: (§1)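 HTRF assay with GST-LRRK2 (G2019S or wild type) measuring inhibition of LRRKtide phosphorylation. Biotinylated LRRKtide substrate; detection with Eu(K)-labelled anti-phospho-Moesin antibody plus streptavidin-XL665, read at 620 and 665 nm. Ratio taken as wild-type IC50 over G2019S IC50.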

[5] = biological target: Leucine-rich repeat serine/threonine-protein kinase 2 (Homo sapiens, UniProt Q5S007); assay: Inhibition of wild type LRRK2 (unknown origin) by TR-FRET assay; summary of the method: as §1
[6] = biological target: Leucine-rich repeat serine/threonine-protein kinase 2 (Homo sapiens, UniProt Q5S007, G2019S); assay: Inhibition of LRRK2 G2019S mutant (unknown origin) by TR-FRET assay; summary of the method: as §1
[7] = biological target: Dual specificity protein kinase TTK (Homo sapiens) (UniProt P33981); assay: Inhibition of Ttk (unknown origin) at 1 uM
Summary of the method: (§2)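 Single-point panel run by an outside contract lab: inhibition of each of 40 selected kinases measured at 1 µM test compound; percent inhibition reported.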

[8] = biological target: Proto-oncogene tyrosine-protein kinase receptor Ret (Homo sapiens) (UniProt P07949); assay: Inhibition of Ret (unknown origin) at 1 uM; summary of the method: as §2
[9] = biological target: Tyrosine-protein kinase SYK (Homo sapiens) (UniProt P43405); assay: Inhibition of Syk (unknown origin) at 1 uM; summary of the method: as §2
[10] = biological target: Serine/threonine-protein kinase PLK1 (Homo sapiens) (UniProt P53350); assay: Inhibition of PLK1 (unknown origin) at 1 uM; summary of the method: as §2
[11] = biological target: RAF proto-oncogene serine/threonine-protein kinase (Homo sapiens) (UniProt P04049); assay: Inhibition of Raf1 (unknown origin) at 1 uM; summary of the method: as §2
[12] = biological target: Phosphatidylinositol 4,5-bisphosphate 3-kinase catalytic subunit alpha isoform (Homo sapiens) (UniProt P42336); assay: Inhibition of PIK3CA (unknown origin) at 1 uM; summary of the method: as §2
[13] = species: Homo sapiens; assay: Inhibition of MAPK (unknown origin) at 1 uM; summary of the method: as §2
[14] = biological target: Platelet-derived growth factor receptor alpha (Homo sapiens) (UniProt P16234); assay: Inhibition of PDGFRalpha (unknown origin) at 1 uM; summary of the method: as §2
[15] = biological target: Tyrosine-protein kinase JAK1 (Homo sapiens) (UniProt P23458); assay: Inhibition of Jak1 (unknown origin) at 1 uM; summary of the method: as §2
[16] = biological target: Receptor-type tyrosine-protein kinase FLT3 (Homo sapiens) (UniProt P36888); assay: Inhibition of Flt3 (unknown origin) at 1 uM; summary of the method: as §2
[17] = biological target: Glycogen synthase kinase-3 beta (Homo sapiens) (UniProt P49841); assay: Inhibition of GSK3beta (unknown origin) at 1 uM; summary of the method: as §2
[18] = biological target: Receptor tyrosine-protein kinase erbB-4 (Homo sapiens) (UniProt Q15303); assay: Inhibition of ErbB4 (unknown origin) at 1 uM; summary of the method: as §2
[19] = biological target: Serine/threonine-protein kinase Chk1 (Homo sapiens) (UniProt O14757); assay: Inhibition of Chek1 (unknown origin) at 1 uM; summary of the method: as §2
[20] = biological target: Macrophage colony-stimulating factor 1 receptor (Homo sapiens) (UniProt P07333); assay: Inhibition of CSF1R (unknown origin) at 1 uM; summary of the method: as §2
[21] = biological target: Cyclin-dependent kinase 5/CDK5 activator 1 (Homo sapiens) (UniProt Q00535+Q15078); assay: Inhibition of CDK5/p25 (unknown origin) at 1 uM; format: protein-complex assay; summary of the method: as §2
[22] = biological target: Cyclin-dependent kinase 1/cyclin B1 (Homo sapiens) (UniProt P06493+P14635); assay: Inhibition of CDK1/Cyclin B (unknown origin) at 1 uM; format: protein-complex assay; summary of the method: as §2
[23] = biological target: RAC-alpha serine/threonine-protein kinase (Homo sapiens) (UniProt P31749); assay: Inhibition of Akt1 (unknown origin) at 1 uM; summary of the method: as §2
[24] = biological target: Aurora kinase A (Homo sapiens) (UniProt O14965); assay: Inhibition of Aurora A (unknown origin) at 1 uM; summary of the method: as §2
[25] = biological target: Tyrosine-protein kinase ABL1 (Homo sapiens) (UniProt P00519); assay: Inhibition of Abl1 (unknown origin) at 1 uM; summary of the method: as §2
[26] = system: Liver microsomes; assay: Metabolic stability in human liver microsomes; format: ADME, Microsome
[27] = system: Liver microsomes; assay: Metabolic stability in rat liver microsomes after 30 mins; format: ADME, Microsome; conditions: 0.5 h
Summary of the method: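 Compound incubated with NADPH-supplemented rat liver microsomes at 37 °C for 30 min; parent consumption and sulfoxide/sulfone metabolite formation monitored.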

Sequence of Leucine-rich repeat serine/threonine-protein kinase 2 (Homo sapiens, UniProt Q5S007) (Q5S007 whole entry): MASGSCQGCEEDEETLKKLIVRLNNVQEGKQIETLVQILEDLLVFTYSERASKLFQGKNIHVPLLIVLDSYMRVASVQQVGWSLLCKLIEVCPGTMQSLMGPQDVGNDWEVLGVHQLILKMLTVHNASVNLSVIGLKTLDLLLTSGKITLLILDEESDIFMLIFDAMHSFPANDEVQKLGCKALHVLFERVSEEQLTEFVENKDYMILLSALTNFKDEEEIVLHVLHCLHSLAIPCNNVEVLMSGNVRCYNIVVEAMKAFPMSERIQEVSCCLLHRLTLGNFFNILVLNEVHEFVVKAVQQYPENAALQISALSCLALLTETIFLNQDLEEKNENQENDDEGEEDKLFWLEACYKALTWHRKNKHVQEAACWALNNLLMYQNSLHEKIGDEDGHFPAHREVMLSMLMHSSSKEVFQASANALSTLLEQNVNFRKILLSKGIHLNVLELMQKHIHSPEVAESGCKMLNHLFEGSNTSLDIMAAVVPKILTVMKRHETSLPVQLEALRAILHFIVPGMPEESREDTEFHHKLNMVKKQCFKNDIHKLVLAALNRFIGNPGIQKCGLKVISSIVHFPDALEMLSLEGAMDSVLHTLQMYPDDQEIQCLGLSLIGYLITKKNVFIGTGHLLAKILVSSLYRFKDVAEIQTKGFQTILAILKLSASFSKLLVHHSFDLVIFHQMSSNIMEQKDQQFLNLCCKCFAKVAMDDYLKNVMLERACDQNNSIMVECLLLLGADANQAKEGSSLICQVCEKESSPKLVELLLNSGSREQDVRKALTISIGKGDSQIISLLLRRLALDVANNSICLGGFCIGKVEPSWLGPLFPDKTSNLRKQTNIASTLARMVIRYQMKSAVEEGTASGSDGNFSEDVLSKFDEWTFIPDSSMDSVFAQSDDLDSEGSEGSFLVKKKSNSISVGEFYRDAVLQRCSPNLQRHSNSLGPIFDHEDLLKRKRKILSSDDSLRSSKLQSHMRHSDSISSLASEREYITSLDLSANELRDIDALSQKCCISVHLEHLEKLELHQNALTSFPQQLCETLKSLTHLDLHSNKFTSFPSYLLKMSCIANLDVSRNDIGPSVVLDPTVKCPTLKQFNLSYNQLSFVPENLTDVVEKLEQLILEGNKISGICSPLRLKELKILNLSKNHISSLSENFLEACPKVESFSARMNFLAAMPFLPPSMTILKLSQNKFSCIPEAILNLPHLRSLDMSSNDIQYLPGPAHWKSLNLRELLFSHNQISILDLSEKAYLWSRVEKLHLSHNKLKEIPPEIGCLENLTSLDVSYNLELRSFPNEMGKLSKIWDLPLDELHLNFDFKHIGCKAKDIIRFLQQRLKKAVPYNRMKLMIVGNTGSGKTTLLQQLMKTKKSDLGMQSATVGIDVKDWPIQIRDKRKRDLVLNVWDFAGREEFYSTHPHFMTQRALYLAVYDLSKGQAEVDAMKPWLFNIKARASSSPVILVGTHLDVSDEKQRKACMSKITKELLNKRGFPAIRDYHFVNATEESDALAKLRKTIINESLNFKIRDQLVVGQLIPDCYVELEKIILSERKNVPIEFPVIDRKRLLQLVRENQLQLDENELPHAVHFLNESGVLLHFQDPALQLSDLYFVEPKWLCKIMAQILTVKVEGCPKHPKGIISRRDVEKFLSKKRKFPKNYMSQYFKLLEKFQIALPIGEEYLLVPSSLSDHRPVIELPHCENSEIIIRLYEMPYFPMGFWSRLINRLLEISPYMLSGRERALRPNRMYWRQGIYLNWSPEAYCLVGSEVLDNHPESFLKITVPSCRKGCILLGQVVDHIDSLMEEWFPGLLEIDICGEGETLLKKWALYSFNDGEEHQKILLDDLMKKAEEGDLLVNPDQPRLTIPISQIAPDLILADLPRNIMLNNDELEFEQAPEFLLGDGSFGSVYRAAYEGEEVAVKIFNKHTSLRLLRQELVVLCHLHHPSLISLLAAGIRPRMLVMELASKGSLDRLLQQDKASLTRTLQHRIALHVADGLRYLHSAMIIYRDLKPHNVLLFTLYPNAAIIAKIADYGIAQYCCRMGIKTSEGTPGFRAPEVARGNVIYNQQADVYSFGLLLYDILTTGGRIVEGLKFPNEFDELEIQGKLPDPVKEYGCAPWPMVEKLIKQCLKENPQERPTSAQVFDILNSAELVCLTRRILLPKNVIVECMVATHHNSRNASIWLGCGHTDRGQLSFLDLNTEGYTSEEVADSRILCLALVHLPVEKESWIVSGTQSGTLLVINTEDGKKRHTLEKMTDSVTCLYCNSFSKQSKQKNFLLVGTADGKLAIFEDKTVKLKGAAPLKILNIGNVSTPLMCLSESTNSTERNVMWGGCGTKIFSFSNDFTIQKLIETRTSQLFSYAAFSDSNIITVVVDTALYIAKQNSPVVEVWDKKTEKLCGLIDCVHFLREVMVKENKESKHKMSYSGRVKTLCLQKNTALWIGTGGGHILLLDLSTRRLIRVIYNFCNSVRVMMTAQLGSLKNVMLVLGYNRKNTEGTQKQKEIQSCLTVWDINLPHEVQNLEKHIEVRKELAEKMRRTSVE
Sequence of Leucine-rich repeat serine/threonine-protein kinase 2 (Homo sapiens, UniProt Q5S007, G2019S) (Q5S007 whole entry G2019S): as the sequence (Q5S007 whole entry) above, with G2019S counted along it
Sequence of Tyrosine-protein kinase JAK1 (Homo sapiens) (P23458 whole entry): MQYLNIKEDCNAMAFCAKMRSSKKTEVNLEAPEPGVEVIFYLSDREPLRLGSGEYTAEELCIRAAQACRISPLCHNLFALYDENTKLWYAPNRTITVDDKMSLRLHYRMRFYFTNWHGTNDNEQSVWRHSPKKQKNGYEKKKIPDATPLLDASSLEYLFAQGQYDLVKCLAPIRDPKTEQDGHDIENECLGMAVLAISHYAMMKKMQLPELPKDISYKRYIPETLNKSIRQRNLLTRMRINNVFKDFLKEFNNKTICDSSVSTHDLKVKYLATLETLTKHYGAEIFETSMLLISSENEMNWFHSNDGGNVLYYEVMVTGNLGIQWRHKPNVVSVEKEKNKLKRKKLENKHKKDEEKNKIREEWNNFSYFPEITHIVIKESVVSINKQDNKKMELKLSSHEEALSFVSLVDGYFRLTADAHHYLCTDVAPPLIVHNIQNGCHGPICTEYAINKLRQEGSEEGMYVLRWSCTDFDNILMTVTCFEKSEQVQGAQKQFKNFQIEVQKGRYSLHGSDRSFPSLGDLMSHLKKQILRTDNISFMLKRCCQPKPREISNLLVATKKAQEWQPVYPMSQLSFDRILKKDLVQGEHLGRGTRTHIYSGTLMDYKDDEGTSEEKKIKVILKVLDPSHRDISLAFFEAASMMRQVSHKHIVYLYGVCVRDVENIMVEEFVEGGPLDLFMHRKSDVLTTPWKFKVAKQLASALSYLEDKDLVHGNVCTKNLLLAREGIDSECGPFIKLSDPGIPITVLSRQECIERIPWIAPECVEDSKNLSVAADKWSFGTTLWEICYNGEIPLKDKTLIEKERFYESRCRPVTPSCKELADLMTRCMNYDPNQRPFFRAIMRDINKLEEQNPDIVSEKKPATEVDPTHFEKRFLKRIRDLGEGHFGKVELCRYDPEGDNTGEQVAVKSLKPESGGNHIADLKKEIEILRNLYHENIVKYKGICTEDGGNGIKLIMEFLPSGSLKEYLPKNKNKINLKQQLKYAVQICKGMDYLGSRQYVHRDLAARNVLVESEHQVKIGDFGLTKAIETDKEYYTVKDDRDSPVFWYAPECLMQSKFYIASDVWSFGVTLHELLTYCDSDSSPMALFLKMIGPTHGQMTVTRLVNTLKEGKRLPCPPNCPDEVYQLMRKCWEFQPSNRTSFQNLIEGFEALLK
Sequence of Serine/threonine-protein kinase PLK1 (Homo sapiens) (P53350 whole entry): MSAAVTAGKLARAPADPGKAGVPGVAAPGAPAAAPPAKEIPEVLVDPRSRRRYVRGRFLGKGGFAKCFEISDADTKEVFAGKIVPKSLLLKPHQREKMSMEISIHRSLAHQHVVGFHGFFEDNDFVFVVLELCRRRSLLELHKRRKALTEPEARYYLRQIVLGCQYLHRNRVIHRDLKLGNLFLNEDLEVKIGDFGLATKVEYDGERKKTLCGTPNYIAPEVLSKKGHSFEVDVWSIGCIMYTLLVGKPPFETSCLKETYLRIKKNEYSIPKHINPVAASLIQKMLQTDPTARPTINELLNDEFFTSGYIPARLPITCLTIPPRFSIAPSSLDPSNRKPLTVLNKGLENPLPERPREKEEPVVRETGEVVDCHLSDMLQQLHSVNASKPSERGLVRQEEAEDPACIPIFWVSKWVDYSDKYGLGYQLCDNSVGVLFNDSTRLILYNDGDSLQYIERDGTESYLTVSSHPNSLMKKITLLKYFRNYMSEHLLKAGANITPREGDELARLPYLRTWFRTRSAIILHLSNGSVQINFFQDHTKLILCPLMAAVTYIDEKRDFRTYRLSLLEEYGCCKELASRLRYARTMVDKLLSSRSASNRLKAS
Sequence of RAC-alpha serine/threonine-protein kinase (Homo sapiens) (P31749 whole entry): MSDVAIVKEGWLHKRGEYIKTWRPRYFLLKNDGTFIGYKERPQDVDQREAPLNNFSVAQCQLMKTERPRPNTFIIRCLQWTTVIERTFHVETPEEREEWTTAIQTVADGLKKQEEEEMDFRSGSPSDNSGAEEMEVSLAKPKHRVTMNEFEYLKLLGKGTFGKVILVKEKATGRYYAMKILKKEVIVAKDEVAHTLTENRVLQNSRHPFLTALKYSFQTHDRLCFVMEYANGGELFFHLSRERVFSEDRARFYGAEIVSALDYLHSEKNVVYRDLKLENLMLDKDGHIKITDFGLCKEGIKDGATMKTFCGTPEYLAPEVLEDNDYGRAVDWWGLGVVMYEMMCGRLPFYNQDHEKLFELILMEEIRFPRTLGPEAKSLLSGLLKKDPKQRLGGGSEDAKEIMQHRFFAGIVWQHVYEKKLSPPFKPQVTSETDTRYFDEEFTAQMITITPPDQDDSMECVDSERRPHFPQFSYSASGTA

Papp [1]: 28 ×10⁻⁶ cm/s
efflux ratio [2]: 0.8
solubility kinetic [3]: 72 µM (≈ 23.1 µg/mL)
Ratio IC50 [4]: 2.7
IC50 [5]: 535 nM
IC50 [6]: 200 nM
Compound: COC(=O)C(C)Sc1ccc2nnc(-c3cccs3)n2n1 (configuration not stated)

inhibition [7]: < 18%
inhibition [8]: < 18%
inhibition [9]: < 18%
inhibition [10]: < 18%
inhibition [11]: < 18%
inhibition [12]: < 18%
inhibition [13]: < 18%
inhibition [14]: < 18%
inhibition [15]: < 18%
inhibition [16]: < 18%
inhibition [17]: < 18%
inhibition [18]: < 18%
inhibition [19]: < 18%
inhibition [20]: < 18%
inhibition [21]: < 18%
inhibition [22]: < 18%
inhibition [23]: < 18%
inhibition [24]: < 18%
inhibition [25]: < 18%
Stability [26]: Stable
Papp [1]: 2.1 ×10⁻⁶ cm/s
Stability [27]: Unstable
solubility kinetic [3]: 9 µM (≈ 3.35 µg/mL)
Ratio IC50 [4]: 4.8
IC50 [5]: 242 nM
IC50 [6]: 50 nM
Compound: FC(F)(F)c1cccc(Sc2ccc3nnc(-c4ccccc4)n3n2)c1
